Bioassay records deposited in PubChem BioAssay by Johns Hopkins Ion Channel Center.
RGS4 inh: inhibitors of human RGS4. P49798. HEK293 M3R/RGS4 inducible, Fluo-4 calcium flux; stronger effect = higher value; triggered by carbachol at its EC20. B-score at 10 µM. 0.45% of 310,000 active;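 active = B-score, a plate-corrected calcium signal, over three deviations above library mean, with baseline fluorescence within five deviations of library mean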;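 also: RGS4 expression induced by doxycycline in cells with stable M3 receptor; B-score is computed from the integrated fluorescence ratio over baseline after carbachol; higher B-score means a larger calcium signal and so more RGS4 inhibition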
Target sequence (P49798 whole entry, looked up): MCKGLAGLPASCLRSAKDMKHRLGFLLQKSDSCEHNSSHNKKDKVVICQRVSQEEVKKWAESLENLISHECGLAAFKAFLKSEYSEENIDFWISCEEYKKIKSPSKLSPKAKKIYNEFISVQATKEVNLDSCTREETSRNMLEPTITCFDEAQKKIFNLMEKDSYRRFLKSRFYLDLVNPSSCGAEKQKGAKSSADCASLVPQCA
MrgX1 antag: human MrgX1 receptor antagonism, primary screen; Q96LB2; MRGX1-HEK293 calcium flux, Fluo-4, BAM8-22 antagonism; stronger effect = lower value; B-score at 10 µM; 1.3% of 310,000 active;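 active = calcium-response B-score plate-corrected more than 3 library SD below zero, starting fluorescence within 5 deviations, no agonist response on first addition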;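 also: peak minus trough fluorescence over baseline after final BAM8-22 challenge near maximal dose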
Target sequence (Q96LB2 whole entry, looked up): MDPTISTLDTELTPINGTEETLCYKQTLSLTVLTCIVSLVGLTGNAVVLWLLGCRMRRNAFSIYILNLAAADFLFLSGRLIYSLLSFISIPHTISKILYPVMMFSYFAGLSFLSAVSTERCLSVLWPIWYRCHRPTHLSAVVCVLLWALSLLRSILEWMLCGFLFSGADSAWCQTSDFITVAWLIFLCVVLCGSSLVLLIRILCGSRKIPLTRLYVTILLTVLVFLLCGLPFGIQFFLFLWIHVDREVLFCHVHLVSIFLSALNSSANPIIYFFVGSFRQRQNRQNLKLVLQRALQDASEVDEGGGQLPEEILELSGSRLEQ
MrgX1 agonist: activates human MrgX1 receptor signaling; Q96LB2; MrgX1-HEK293 cells, Fluo-4 calcium fluorescence, agonist mode; stronger effect = higher value; B-score at 10 µM; 0.44% of 310,000 active;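 active = calcium response B-score plate-corrected fluorescence ratio at least 3 library SD, with starting fluorescence B-score inside 5 SD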
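Assay system: MrgX1-expressing HEK293 cells / Amount: fifteen thousand cells per well / Doses: test compound in the initial addition of three / Timing: cells plated overnight, dye loaded 0.5 h 37 °C, 0.5 h room temperature / Technique: kinetic calcium dye fluorescence, Fluo-4 NW / Control set: positive and negative controls per plate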
MrgX1 allo act: human MrgX1 positive allosteric modulation, primary screen; Q96LB2; MrgX1-HEK293, Fluo-4 calcium flux, FDSS; stronger effect = higher value; B-score at 10 µM; 0.63% of 310,000 active;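 active = plate-corrected calcium response at least 3 library SD above typical, normal starting fluorescence, not activating the receptor alone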;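 also: compound read alongside a low EC10 to EC30 dose of BAM8-22 agonist; peak minus trough fluorescence over baseline measured at the second addition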
RGS4 pot: potentiators or activators of RGS4; HEK293 M3R/inducible RGS4, carbachol calcium flux Fluo4; stronger effect = lower value; B-score at 10 µM; 0.92% of 310,000 active;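 active = B-score of the integrated calcium signal more than 4 SD below the library mean, with starting fluorescence not abnormally high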;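 also: negative B-score means reduced calcium response which marks RGS4 activation or potentiation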
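Also added: carbachol at ECmax as muscarinic agonist stimulus; Assay system: HEK293 cells with stable M3R and inducible RGS4; Timing: overnight RGS4 induction, 30 min dye load 37 °C, 20 min compound RT; Measured by: Fluo4-AM (2 µM) calcium-flux fluorescence, kinetic read.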
RGS4 block valid: RGS4 inhibitor validation. shares compounds with RGS4 inh. HEK293 M3R/RGS4, carbachol calcium Fluo-4 fluorescence; carbachol added at its EC20; 0 = buffer wells, 100 = carbachol control. calcium response, % at 10 µM. 65% of 1,700 active;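 active = duplicate-averaged calcium response above the buffer-only control mean plus 5 SD of those controls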;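 also: integrated fluorescence ratio F max minus min over baseline F0; higher response in RGS4-induced cells means RGS4 inhibition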
RGS4 uninduced: checks RGS4 inhibitor effects in non-induced HEK293 M3R cells; shares compounds with RGS4 inh; 20% of 1,900 active; activity (percent), % at 10 µM; carbachol calcium Fluo-4; submaximal (EC20) carbachol stimulus; buffer wells 0%, carbachol control wells 100%; call rule not given here;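 also: RGS4 induction absent so cells express M3R without RGS4; higher means more calcium signal and flags a non-specific hit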
RGS4 inh ctr2: signal in non-induced cells without carbachol, RGS4 inhibitor counter-screen. shares compounds with RGS4 inh. HEK293 M3R/RGS4 non-induced, Fluo-4 calcium, no carbachol; normalised: buffer wells 0%, carbachol wells 100%. calcium response (agonist-mode artifact), % at 10 µM. 22% of 1,900 active. AID 493001;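 active = duplicate-averaged calcium rise in uninduced cells above buffer wells' mean plus 5 SD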
* marks the source's active call; other numbers are inactive results; i = inactive; nt = no result shown. The list is not random: actives were taken first. Their share in the collection is about 3.5%.

SMILES	RGS4 inh	MrgX1 antag	MrgX1 agonist	MrgX1 allo act	RGS4 pot	RGS4 block valid	RGS4 uninduced	RGS4 inh ctr2
CC(c1ccccc1)N1C(=O)/C(=C/c2ccncc2)SC1=S (stereo not drawn)	7.04*	i	i	i	i	6.5%*	33.5%*	i
Cc1ccc(NC(=O)CSc2nc(=O)n(CCCN3CCOCC3)c3c2CCCC3)cc1	i	i	i	i	i	nt	nt	nt
CCOC(=O)CSCc1csc(CC(=O)Nc2ccccc2C)n1	i	i	i	i	i	nt	nt	nt
Cc1nc2c(C(=O)NCCC3=CCCCC3)c[nH]n2c(=O)c1Cl	16.9*	i	i	i	i	51.5%*	52.5%*	i
CN(C)CCOC(=O)c1ccc(COc2ccccc2Br)o1	i	i	i	i	i	nt	nt	nt
COc1ccc(C(C(=O)NC2CCCCC2)N(C(=O)Cc2c[nH]c3ccccc23)c2ccccc2C)cc1OC (stereo not drawn)	i	i	i	i	i	i	i	i
CCCCC1=CC2=C(c3ccco3)C(=O)C(C)(OC(=O)c3ccc(OC)cc3)C(=O)C2=CN1CCN1CCOCC1 (stereo not drawn)	i	i	i	i	i	i	i	i
COc1cc(/C=C(/C(=O)c2cccs2)c2nc3ccccc3[nH]2)ccc1O	9.2*	i	i	i	i	18.5%*	i	i
CC1CC2(NC(=O)NC2=O)C(C)CN1C (stereo not drawn)	i	i	i	i	i	nt	nt	nt
COCCNC(=S)N(CCc1c(C)[nH]c2ccc(Cl)cc12)Cc1cccs1	5.03*	i	i	i	i	6.0%*	i	i
O=C(/C=C/c1ccc(O)c(O)c1)c1ccc(S(=O)(=O)N2CCCCCC2)cc1	15.7*	i	i	i	i	23.0%*	43.5%*	i
O=C(O)c1ccc(N=Nc2c(O)[nH]c3ccccc23)cc1	i	i	i	i	i	nt	nt	nt
Cc1cc(=O)oc(C)c1C(=O)NC1CCCCCCC1	i	i	i	i	i	nt	nt	nt
Cc1cccc2sc(NNC(=O)c3ccc(S(=O)(=O)N4CC(C)CC(C)C4)cc3)nc12 (stereo not drawn)	6.54*	i	i	i	i	10.0%*	i	i
Cc1ccc(S(=O)(=O)N2[C@@H](c3ccc(Cl)cc3)C(C(=O)O)=CC[C@H]2c2ccc3c(c2)OCO3)cc1	nt	i	i	i	nt	nt	nt	nt
Cc1ccc(C(=O)NC(C#N)=C(Cl)Cl)cc1	9.82*	nt	nt	nt	i	21.0%*	i	i
O=C(Nc1cccc(Cl)c1)Nc1nnc(CC2=CCCCC2)s1	10.1*	i	i	i	i	5.5%*	i	i
COc1ccc2o/c(=N\O)c(C(=O)Nc3ccc(C)cc3)cc2c1	11.8*	nt	nt	nt	i	14.5%*	i	i
CCC(=O)Oc1ccc(-c2cnc3ccccc3n2)cc1	i	i	i	i	i	nt	nt	nt
O=C(O)CSCC(=O)Nc1ccc(-c2nc3ccccc3s2)cc1	i	i	i	i	i	nt	nt	nt
Cc1ccc(NC(=O)C2=C(c3ccccc3)S(=O)(=O)CCS2(=O)=O)cc1	15*	i	i	i	i	28.5%*	i	16.5%*
CCSc1n[nH]c2nc3c(c(=O)n12)C1(CCCCC1)Cc1ccccc1-3	i	i	i	i	i	nt	i	i
COc1ccc(NC(=O)c2cccc(-n3cnnn3)c2)cc1	i	i	i	i	i	nt	nt	nt
Cc1nn(CC(=O)NCc2ccccc2)c(C)c1[N+](=O)[O-]	i	i	i	i	i	nt	nt	nt
COc1ccc(-c2csc(NC(=O)c3c(OC)cccc3OC)n2)cc1	5.5*	i	i	i	i	15.5%*	30.5%*	i
SMILES	RGS4 inh	MrgX1 antag	MrgX1 agonist	MrgX1 allo act	RGS4 pot	RGS4 block valid	RGS4 uninduced	RGS4 inh ctr2
Cc1ccc(NC(=O)C(C)Sc2nnc(C)n2CC2CCCO2)cc1 (stereo not drawn)	4.71*	nt	nt	nt	i	5.0%*	i	i
Clc1ccc(-c2csc(N/N=C/c3ccco3)n2)cc1	i	i	i	i	i	nt	nt	nt
Cc1ccccc1C(=O)Oc1cc(N)n(S(C)(=O)=O)n1	i	i	i	i	i	nt	nt	nt
CCN(CC(=O)Nc1ccc(NC(C)=O)cc1)C(=O)CCCOc1cccc(C)c1	i	i	i	i	i	nt	nt	nt
CSc1ccc(/C=C/C(=O)c2c(O)cc(C)oc2=O)cc1	6.1*	i	i	i	i	24.5%*	i	7.5%*
CC(NC(=O)c1ccc(CS(C)(=O)=O)cc1)c1ccc(-c2ccccc2)cc1 (stereo not drawn)	i	i	i	i	i	nt	nt	nt
NC(=O)CC(NC(=O)Cc1ccc(Br)cc1)c1ccc(NC2CCCCCC2)c([N+](=O)[O-])c1 (stereo not drawn)	i	i	i	i	i	i	i	i
COc1cc(OC)cc(C(=O)/C=C2\Sc3ccccc3N2C)c1	i	i	i	i	i	nt	nt	nt
CCOC(=O)c1ccc(NC(=S)N2CCC(O)CC2)cc1	i	i	i	i	i	nt	nt	nt
COc1ccccc1-c1c(-c2ccc(OCC(=O)NN)cc2O)n[nH]c1C(F)(F)F	i	i	i	i	i	nt	i	i
COC(=O)c1cc(=O)n(-c2ccc(F)cc2)c(=Nc2ccc(F)cc2)s1	12.7*	i	i	i	i	30.0%*	54.0%*	i
CCCSc1nc2c(c(=O)[nH]c(=O)n2C)n1Cc1ccccc1	i	i	i	i	i	nt	nt	nt
COc1cccc(C2CC(c3c(-c4ccccc4)c4cc(Cl)ccc4[nH]c3=O)=NN2S(C)(=O)=O)c1OC (stereo not drawn)	5.25*	i	i	i	i	9.0%*	i	80.0%*
COc1ccc(-c2ccc(SCC(=O)Nc3nnc(C)s3)nn2)cc1	i	i	i	i	i	nt	nt	nt
COc1ccc(C(=O)C2C(c3ccc(-c4ccccc4[N+](=O)[O-])o3)NC(=O)NC2(O)C(F)(F)F)cc1 (stereo not drawn)	i	i	i	i	i	i	i	i
